High-throughput results: PubChem BioAssay, SRMLSC
Many of the other results were omitted from the sample, so hits are more common in it than they were.
HCT116 PTEN-null: growth suppressors of cells with PTEN tumor suppressor deletion | AID 827 | viability, % at 10 µM | actives 1.2% (n = 140,000) | HCT116 PTEN-null viability, CellTiter-Glo, 60 h; active compounds read low;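 active = viability at or below a set limit, 4 SD under the median of all tested compounds, cut at about 3.7% in these data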;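 note: PTEN knockout HCT116 line with beta catenin targeted HCT116 as companion control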
H69AR inhibit: growth inhibitors of human H69AR lung tumor cells; viability, % at 10 µM; H69AR lung tumor viability, ATP luminescence, 72 h; active compounds read low; actives 6% (n = 85,000);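 active = viability at or below 40%; inactive = viability above 40%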;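 note: multidrug resistant small cell line overexpressing MRP-1 efflux transporter; 100% = mean luminescence of untreated control wells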
HUVEC inhibit: blocks proliferation of human endothelial cells; AID 648; HUVEC proliferation, CellTiter-Glo luminescence, 72 h; active compounds read low; viability, % at 10 µM (by protocol); actives 1.1% (n = 86,000);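 active = viability at or below 30%; inactive = viability above 30%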;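 note: 100% = median luminescence of DMSO-only cell control wells on each plate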
Lung fibro prol: blocks proliferation of human lung fibroblasts; viability, % at 10 µM; actives 1.1% (n = 85,000); LL 47 human lung fibroblast viability, ATP luminescence; active compounds read low;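 active = viability at or below 50% in the single dose screen; inactive = viability above 50%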;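 note: compound exposure lasted 72 h before the ATP readout; 100% = median luminescence of untreated cell-only wells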
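Test system: LL 47 human lung fibroblasts; Quantity: 1,150 cells/well; Buffer or medium: IMEM plus 15% FBS; Dosing: tenfold compound dosing solution, DMSO at 0.1%; Timing: overnight cell rest, 72 h compound treatment at 37 °C; Detection: ATP-based CellTiter-Glo luminescent readout; Read-out basis: viability percentage against median untreated-cell control; Controls: cell-only wells, no compound.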
bCat KO growth: beta-catenin-lacking colon tumor cell growth suppression; HCT116 beta-catenin knockout viability, CellTiter-Glo, 60 h; active compounds read low; viability, % at 10 µM; actives 1.5% (n = 140,000); AID 818;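 active = viability at or under a set limit, the compound median less 4 SD, cut at about 6% in these data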;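 note: 0% = Hyamine 1622 control at 20 µM and 100% = untreated cell control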
An asterisk follows results filed as active; x = not tested or not shown.

SMILES	HCT116 PTEN-null	H69AR inhibit	HUVEC inhibit	Lung fibro prol	bCat KO growth
CN1CCN(C(=O)c2cc3nc(-c4ccccc4)cc(-c4ccccc4)n3n2)CC1	88.4	47.6	46.8	87.1	78.3
CC(=O)Oc1ccc2c(C)cc(=O)[nH]c2c1	86.7	101.4	72.6	87.5	82.2
CCOC(=O)Cc1csc(NC(=O)c2c(O)c3ccccc3n(CC(C)C)c2=O)n1	15.8	16.9*	86.1	103.7	18.8
COc1ccc(-c2noc(CSc3nc4sc(C)c(C)c4c(=O)n3-c3ccccc3)n2)cc1	56.5	x	x	x	71.3
CC(C)Cc1nc2oc3c(NCC4CCCO4)ncnc3c2c2c1CCC2 (centres undefined)	50.3	32.8*	52.7	85.0	54.6
O=C(CCSc1nc(-c2ccc3c(c2)OCO3)cc(C(F)(F)F)n1)NCc1ccccc1	79.7	23.4*	90.5	99.1	83.3
c1ccc(-c2cc(-c3nn4c(-c5ccco5)nnc4s3)c3ccccc3n2)cc1	95.7	26.7*	63.8	51.5	93.8
CCNc1ccc(Br)cc(C(=O)/C=C/c2c(Cl)cccc2Cl)c1=O	1.5*	2.0*	7.9*	62.7	3.5*
CCn1cc(Cl)c(C(=O)N2N=C(c3ccc4ccccc4c3)CC2c2ccccc2O)n1 (centres undefined)	29.4	x	x	x	42.5
O=c1cc(-c2ccccc2)[nH]c2nc3ccccc3n12	16.6	13.7*	52.7	66.2	20.9
Cc1ccc2nc(-c3sc4nc(C)cc(C)c4c3N)[nH]c2c1	83.0	15.0*	42.5	95.3	77.9
O=C(/C=C/c1ccc(Br)cc1)c1ccco1	0.8*	x	x	x	1.0*
CCCCC(=O)NC(c1cccc([N+](=O)[O-])c1)c1c(OC(C)=O)ccc2ccccc12 (centres undefined)	55.9	4.6*	79.6	89.0	61.4
CCN(CC)c1ccc(NC(=O)c2ccccc2F)cc1	30.5	25.6*	46.7	70.9	32.9
CCn1c(/C=C/N(C)c2ccccc2)[n+](CC)c2ccc(Cl)cc21	4.9	x	x	x	3.8*
Cc1cc(NC(=O)c2cccc(S(=O)(=O)N(C)C)c2)n(-c2ccccn2)n1	101.5	26.4*	78.9	96.0	93.0
Nc1ccc(N2CCCCCC2)cc1	12.9	2.1*	97.8	95.7	7.1
CNc1cc(N2CCCCCC2)ccc1[N+](=O)[O-]	82.3	x	x	x	85.3
CC1CCC(NC(=O)C2CCN(C(=O)NC3CCCCC3)CC2)CC1 (centres undefined)	89.5	99.1	102.7	100.5	94.3
CC(C)Oc1ccccc1C1CC(=O)Nc2cc3c(cc21)OCCO3 (centres undefined)	19.7	27.2*	55.5	55.0	14.2
CCSc1nnc(NC(=O)NC(CC)(C(F)(F)F)C(F)(F)F)s1	29.0	13.8*	45.4	62.9	26.0
CC1(C)CC(NC(=O)CC2CCCCC2)CC(C)(C)N1	103.4	82.3	90.0	104.0	109.7
COc1ccc(CN(C(=O)CSc2nnc(-c3c[nH]c4ccccc34)o2)c2ccc(F)cc2)cc1OC	4.5	11.1*	18.0*	51.4	6.2
CN1CCN(CC(=O)N2CCn3c4c(c5cc(C6CCCCC6)ccc53)CCCC42)CC1 (centres undefined)	1.6*	1.1*	2.7*	1.9*	1.3*
CC1CCCC(C)N1C(=O)CSc1nnc(-c2c[nH]c3ccccc23)o1 (centres undefined)	84.1	83.1	79.6	89.2	75.8
SMILES	HCT116 PTEN-null	H69AR inhibit	HUVEC inhibit	Lung fibro prol	bCat KO growth
Cc1ccc(C)c(N2CCN(C(=O)c3ccc(CS(=O)(=O)c4ccccc4C)o3)CC2)c1	21.3	15.0*	53.6	77.6	16.3
CCOC(=O)c1cnc2ccc(C)cc2c1Sc1ccccc1C(=O)OC	56.8	x	x	x	48.7
CCOc1ccc(N(CC(=O)Nc2cccc(OC)c2)S(=O)(=O)c2c(C)noc2C)cc1	56.4	71.7	88.0	89.3	52.8
Cc1ccc2c(c1)c1c3n2CCN(C(=O)Cn2c(-c4ccccc4)noc2=O)C3CCC1 (centres undefined)	60.5	86.3	91.7	97.5	68.7
CCOC(=O)N1CCC(NC(=O)C2CCCN(c3nc4ccccc4o3)C2)CC1 (centres undefined)	100.3	83.4	90.4	99.6	95.3
CCOc1ccccc1NC(=O)Cn1c(=O)c2ccccc2n(CC)c1=O	98.7	93.8	102.6	104.3	90.6
Cc1csc(=O)n1CC(=O)OCc1cccc2ccccc12	101.5	89.9	89.6	95.0	91.5
Cc1ccc(C2Nc3cccc4cccc(c34)N2)s1	101.7	x	x	x	98.7
CN(C)CCCN(C(=O)c1sc2ccccc2c1Cl)c1nc2ccc(F)cc2s1	97.7	x	x	x	102.4
CCOC(=O)c1ccc(NC(=O)C(C)N2C(=O)c3ccccc3C2=O)cc1 (centres undefined)	102.4	93.1	101.4	108.2	102.8
CCC(=O)NC(=S)Nc1ccc(OC)cc1OC	91.9	x	x	x	90.3
CSc1cccc(NC(=O)Nc2ccc(Cl)cc2)c1	63.4	85.8	96.8	94.1	62.2
CN/C(=C/[N+](=O)[O-])NCCSCc1ccc(CN(C)C)o1	94.4	85.5	94.4	102.2	86.5
Cc1cc(C(=O)CSc2nnc(-c3cccnc3)n2-c2ccccc2F)c(C)n1C	52.1	34.4*	111.8	93.2	58.0
N#C/C(=C/c1ccc(N2CCCCCC2)o1)c1cccc(F)c1	68.6	37.0*	94.6	86.6	46.5
Oc1cnc2ccccc2c1CN1CCOCC1	103.0	91.4	80.2	95.3	95.0
O=C(/C=C/c1ccncc1)c1ccc(NC(=O)c2ccccc2F)cc1	2.0*	x	x	x	1.2*
O=S(=O)(c1ccc(S(=O)(=O)N2CCN(C/C=C/c3ccccc3)CC2)cc1)N1CCCC1	89.0	35.6*	70.4	84.3	65.3
O=C(Cn1c(=O)oc2cc(S(=O)(=O)N3CCCC3)ccc21)NC1CCCc2ccccc21 (centres undefined)	81.5	95.8	95.5	107.3	86.6
COc1cc(NS(=O)(=O)c2ccc3c(c2)oc(=O)n3C)cc(OC)c1OC	28.1	26.9*	70.6	92.3	31.0
COc1ccc(C(=O)Nc2cccc(-c3nnc(-c4ccco4)o3)c2)cc1	41.2	24.1*	47.2	62.4	54.0
O=C(O)c1ccc(NS(=O)(=O)c2cc(Cl)ccc2Cl)cc1	85.8	103.3	81.0	92.8	93.8
C(#Cc1ccc(C#CCN2CCCC2)cc1)CN1CCCC1	82.4	x	x	x	80.7
COc1ccc2oc(C(=O)c3ccccc3)c(NC(=O)CN3CCN(C)CC3)c2c1	1.6*	0.7*	32.0	53.8	1.4*
O=C1CCC(=O)N1CNc1cccnc1	100.5	97.4	96.3	99.8	92.3
SMILES	HCT116 PTEN-null	H69AR inhibit	HUVEC inhibit	Lung fibro prol	bCat KO growth
CC(C)(C)Nc1nc(NN)nc(NC(C)(C)C)n1	76.3	x	x	x	83.4
CCOc1ccc(Cn2nnc(C(=O)Nc3cc(OC)cc(OC)c3)c2N)cc1	84.1	91.3	52.7	89.2	87.3
CC1(C)Cc2c(C#N)c(OCC(=O)c3ccc(Cl)cc3)nc(-c3ccoc3)c2CO1	75.8	49.9	76.5	39.2*	64.2
CCOc1ccccc1C1CC(=O)Nc2cc3c(cc21)OCO3 (centres undefined)	17.5	x	x	x	17.7
Cc1cc(C(=O)N/N=C/c2cc(Br)ccc2OC(=O)c2ccc(Br)cc2)n[nH]1	9.3	x	x	x	14.3
CC(=O)c1sc(Nc2nc(C)cc(C)n2)nc1C	79.3	28.6*	81.3	98.5	83.8
Cc1cc(C(=O)N2CCN(c3cccc(Cl)c3)CC2)c(C)o1	34.9	15.9*	57.7	73.0	44.1
